Laboratory results as given in paper PMC5771842 (Nature chemical biology, 2018).
“Also recorded” adds a separate entry of the source.

How the values were obtained:
MC99IIIBΔTat-Rev HIV-1 = test: HIV cytoprotection assay; format: cell-based; conditions: CEM 1A2 tat/rev++ cells
How it was run: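 CEM 1A2 tat/rev++ cells, which die on HIV infection, grown in RPMI-1640 with 20% FBS, bicarbonate and antibiotic-antimycotic at 37°C, 5% CO2; 12,500 cells/well. Test compound added in DMSO, then HIV-1 MC99IIIBΔTat-Rev; 4-day incubation. MTT added for 1–2 h, formazan dissolved in DMSO, absorbance read at 590 nm. Triplicate per dose; infected, uninfected, media-only and AZT controls. IC50/CC50 estimated by eye.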

[1] = system: CEM 1A2 tat/rev++ T-cells; test: HIV cytoprotection assay; format: cell-based, human; conditions: CEM 1A2 T cells

## divamide C [Compound 3]
MC99IIIBΔTat-Rev HIV-1
  anti-HIV activity (cytoprotection), in words: essentially inactive; also recorded: neither cytotoxic nor anti-HIV activities; also recorded: lacked any detectable cytoprotection
[1]
  cytotoxicity, in words: neither cytotoxic nor anti-HIV activities
